Measured values from ChEMBL document CHEMBL3259808, “Optimization of antitrypanosomatid agents: identification of nonmutagenic drug candidates with in vivo activity” (J Med Chem, 2014).

Assays:
[1] = test system: Salmonella typhimurium; assay: Mutagenic activity in Salmonella typhimurium TA98 at 5 to 400 ug/plate by Ames test in presence of mouse liver S9 fraction; type: toxicity, organism-based; settings: salmonella enterica subsp. enterica serovar typhimurium
Summary of the method: (§1)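 Ames plate-incorporation assay with S. typhimurium TA98 in Vogel-Bonner E minimal glucose agar. Toxicity toward the bacteria was checked first. DMSO solutions were run in triplicate at five consecutive third-dilutions, starting at the highest non-toxic dose. Positive controls were 4-nitro-o-phenylenediamine (20.0 μg/plate) and 2-aminofluorene (10.0 μg/plate); DMSO was the negative control. Revertants were counted manually. A compound was called mutagenic when revertants were at least twice the negative control at two or more consecutive doses.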

[2] = test system: Trypanosoma cruzi; assay: Antitrypanosomal activity against Trypanosoma cruzi Tulahuen 2 epimastigotes assessed as growth inhibition after 5 days; type: functional, organism-based
Summary of the method: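 Epimastigotes were grown axenically at 28 °C in BHI-tryptose with 5% FBS and seeded from a 5–7 day culture at 1 × 10⁶ cells/mL. Drug from a DMSO stock was added (final DMSO ≤0.4%; the control contained 0.4% DMSO). Duplicates were run. A600 was read at day 5, and % inhibition was calculated relative to day-0 and control readings. IC50 = concentration that halves the absorbance ratio.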

[3] = test system: Salmonella typhimurium; assay: Mutagenic activity in Salmonella typhimurium TA98 at 5 to 400 ug/plate by Ames test; type: toxicity, organism-based; settings: salmonella enterica subsp. enterica serovar typhimurium; summary of the method: as §1
[4] = Stability of the compound in aqueous solution assessed as compound remaining at 1 mM at pH 9 after 1 hr by TLC analysis; type: physicochemical; settings: for remaining at 1 h, 1000 µM: aqueous solution, pH 9, read-out: Stability
Summary of the method: (§2)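 DMSO stocks diluted to final 1 mM in KCl·HCl pH 1.0, citrate pH 6.0, Tris·HCl pH 7.4 or borax·HCl pH 9.0 buffer. Incubated 1 h at 37 °C, then ethyl acetate extracts checked by TLC for decomposition products.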

[5] = Stability of the compound in aqueous solution assessed as compound remaining at 1 mM at pH 7.4 after 1 hr by TLC analysis; type: physicochemical; settings: for remaining at 1 h, 1000 µM: aqueous solution, pH 7.4, read-out: Stability; summary of the method: as §2
[6] = test system: Trypanosoma cruzi; assay: Antitrypanosomal activity against Trypanosoma cruzi Sylvio X-10 amastigotes infected in African green monkey Vero cells assessed as eradication of amastigotes after 5 days by Giemsa staining-based assay; type: functional, organism-based; settings: Sylvio X-10, Vero, 120 h
Summary of the method: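 VERO cells in RPMI 1640 with 10% hiFCS were allowed to adhere for 24 h at 37 °C in 5% CO₂, then infected with tissue-derived trypomastigotes at 10:1. Free parasites were washed off after 24 h, and cultures were treated at five compound doses (text gives 72 h / 5 days). Cultures were methanol-fixed and Giemsa-stained, and infected cells were counted among 300. Quadruplicates were run in three independent experiments. IC50/IC90 were obtained by sigmoidal regression.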

[7] = test system: Trypanosoma cruzi; assay: Antitrypanosomal activity against Trypanosoma cruzi Sylvio X-10 amastigotes infected in African green monkey Vero cells assessed as eradication of amastigotes after 72 hrs by Giemsa staining-based assay; settings: Sylvio X-10, Vero
[8] = Stability of the compound in aqueous solution assessed as compound remaining at 1 mM at pH 6 after 1 hr by TLC analysis; type: physicochemical; settings: for remaining at 1 h, 1000 µM: aqueous solution, pH 6, read-out: Stability; summary of the method: as §2
[9] = Selectivity index, ratio of IC50 for African green monkey Vero cells to IC50 for Trypanosoma cruzi Sylvio X-10 amastigotes; type: toxicity, cell-based; settings: read-out: Ratio IC50
Summary of the method: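 VERO cytotoxicity: cells exposed 48 h at 37 °C, 5% CO2 to serial dilutions from a maximum of 2000 μM (DMSO stocks; DMSO <0.1% control); growth inhibition read by MTT at 570 nm. Amastigote IC50: Sylvio X-10-infected VERO cells, five doses, infected cells counted among 300 (Giemsa), quadruplicate, three experiments, sigmoidal fit. SI = IC50 VERO / IC50 amastigote.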

[10] = test system: Salmonella typhimurium; assay: Mutagenic activity in Salmonella typhimurium TA98 at 0.005 to 0.4 ug/plate by Ames test; type: toxicity, organism-based; settings: salmonella enterica subsp. enterica serovar typhimurium
Summary of the method: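 Direct plate incubation on minimal glucose agar (Vogel-Bonner E). Compound toxicity to the bacteria was checked first. DMSO solutions were tested at five consecutive 3-fold dilutions, starting from the highest non-toxic dose, in triplicate, without metabolic activation. DMSO served as negative control. Revertants were counted manually; mutagenic = revertants at least double the negative control at two or more consecutive doses.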

[11] = test system: Salmonella typhimurium; assay: Mutagenic activity in Salmonella typhimurium TA98 at 0.005 to 0.4 ug/plate by Ames test in presence of mouse liver S9 fraction; type: toxicity, organism-based; settings: salmonella enterica subsp. enterica serovar typhimurium
Summary of the method: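 Plate-incorporation Ames test on minimal glucose agar with 500 μL Aroclor-treated mouse liver S9 added. DMSO solutions were tested at five consecutive 3-fold dilutions from the highest non-toxic dose, in triplicate, with a DMSO negative control. Revertants were counted manually; a compound was scored mutagenic when revertants were at least twice the negative control for two or more consecutive doses.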

[12] = Selectivity index, ratio of IC50 for human RBC to IC50 for Trypanosoma cruzi Sylvio X-10 amastigotes
Summary of the method: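 Hemolysis: washed human erythrocytes (2% w/v in PBS) incubated 24 h at 37 °C with compound at final 50, 100 and 200 μM. Ten replicates per concentration. Hemoglobin release read at 405 nm against water lysis as 100%; amphotericin B 1.5 μM was the positive control. SI = IC50 red cells / parasite IC50 (Sylvio X-10 amastigotes or Tulahuen 2 epimastigotes).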

[13] = Trypanosoma cruzi, Tulahuen 2, 120 h

| SMILES | IC50 [2, 13] [µM] | other results |
| --- | --- | --- |
| Br.C=CCn1c(-c2ccc([N+](=O)[O-])cc2)cs\c1=N/N=C/C=C/c1ccco1 | > 25 | Activity [1]: Toxic; Activity [3]: Toxic |
| C=CCNC(=S)N/N=C/c1cc2ccccc2o1 | > 25 | – |
| C=CCn1c(-c2ccc(Br)cc2)cs\c1=N/N=C/C=C/c1cccs1 | > 25 | – |
| C(=C\c1ccco1)/C=N/N=c1/scc(-c2ccccc2)n1-c1ccccc1 | 5 | – |
| Cc1cs/c(=N/N=C/C=C/c2ccco2)n1-c1ccccc1 | 25 | – |
| O=C1CS\C(=N/N=C/C=C/c2ccco2)N1c1ccccc1 | > 25 | – |
| C=CCn1c(C)cs/c1=N\N=C\c1cccs1 | > 25 | Stability ([4]; buffer, pH 9, 1 h, 1000 µM): Unstable; Stability ([5]; buffer, pH 7.4, 1 h, 1000 µM): Unstable; IC50 [6]: > 25 µM; IC90 [7]: > 25 µM; Stability ([8]; buffer, pH 6, 1 h, 1000 µM): Unstable |
| C=CCN1C(=O)CS\C1=N/N=C/C=C/c1ccco1 | > 25 | – |
| O=C1CS\C(=N/N=C\C=C\C=C\c2cccs2)N1c1ccccc1 | > 25 | – |
| C=CCn1c(-c2ccccc2)cs/c1=N\N=C\c1ccc(S(=O)(=O)O)o1 | > 25 | – |
| C=CCn1c(-c2ccccc2)cs/c1=N\N=C\c1ccc([N+](=O)[O-])s1 | 6 | selectivity ratio [9]: 5; IC50 [6]: 25 µM |
| C=CCn1c(C)cs\c1=N/N=C/C=C/c1ccccc1 | > 25 | – |
| C=CCNC(=S)N/N=C/c1ccnc2ccccc12 | 17 | – |
| O=C1CS/C(=N\N=C\c2ccc([N+](=O)[O-])s2)N1 | > 25 | – |
| C=CCn1c(-c2ccccc2)cs\c1=N/N=C/C=C/c1ccccc1 | > 25 | – |
| C=CCNC(=S)N/N=C/c1ccc(O)cc1 | > 25 | – |
| C=CCN1C(=O)CS/C1=N\N=C\c1ccc([N+](=O)[O-])s1 | > 25 | IC50 [6]: > 25 µM; IC90 [7]: > 25 µM |
| C=CCNC(=S)N/N=C/c1ccsc1 | > 25 | – |
| C=CCn1c(C)csc1=N/N=C/c1ccc([N+](=O)[O-])s1 | 20 | Activity [10]: Non-toxic; Activity [11]: Non-toxic; IC50 [6]: 2.55 µM |
| C=CCN1C(=O)CS/C1=N\N=C\c1cccs1 | > 25 | – |
| O=C1CS/C(=N\N=C\c2ccc([N+](=O)[O-])s2)N1c1ccccc1 (stereo in doubt; 13) | – | IC50 [2]: > 25 µM |

| SMILES | IC50 [2, 13] [µM] | other results |
| --- | --- | --- |
| C=CCN1C(=O)CS/C1=N/N=C\c1ccc(Cl)cc1 | > 25 | – |
| C=CCN(C(C)=O)C1=NNC(c2cccs2)S1 (stereo not drawn) | > 25 | – |
| C=CCN(C(C)=O)C1=NNC(c2ccc([N+](=O)[O-])s2)S1 (stereo not drawn) | > 25 | – |
| S=C(N/N=C/c1ccccc1)Nc1ccccc1 | 19 | – |
| C=CCn1c(-c2ccc(Cl)cc2)cs\c1=N/N=C/C=C/c1ccc([N+](=O)[O-])s1 | 10 | IC50 [6]: 16.9 µM; IC90 [7]: 25.4 µM |
| C=CCNC(=S)N/N=C/C=C/c1cccs1 | > 25 | Activity [1]: Non-toxic; Activity [3]: Non-toxic |
| Cc1cs/c(=N\N=C\c2cccs2)n1-c1ccccc1 | > 25 | – |
| C=CCn1c(-c2ccc(Cl)cc2)cs/c1=N\N=C\c1ccc2c(c1)[n+]([O-])c(C)c(C)[n+]2[O-] | 15 | – |
| C=CCn1c(C)cs/c1=N\N=C\c1ccc(S(=O)(=O)O)o1 | > 25 | – |
| C=CCn1c(-c2ccc(Cl)cc2)cs/c1=N\N=C\c1ccsc1 | 14.6 | – |
| C(=N\N=c1/scc(-c2ccccc2)n1-c1ccccc1)/c1ccccc1 | > 25 | – |
| C=CCNC(=S)N/N=C/C=C/c1ccccc1 | 6.6 | – |
| C=CCn1c(-c2ccc(OC)cc2)cs\c1=N/N=C/C=C/c1cccs1 | > 25 | – |
| C=CCn1c(C)cs/c1=N\N=C\c1ccco1 | > 25 | – |
| C=CCNC(=S)N/N=C/c1ccc(SC)cc1 | 10 | – |
| C=CCNC(=S)N/N=C/c1ccc2c(c1)OCO2 | > 25 | – |
| S=C(N/N=C/C=C/c1ccco1)Nc1ccccc1 | 11 | – |
| C=CCN(C(C)=O)C1=NN(C(C)=O)C(/C=C/c2ccco2)S1 (stereo not drawn) | > 25 | – |
| Br.C=CCn1c(-c2ccc(Br)cc2)cs\c1=N/N=C/C=C/c1ccco1 | 2.9 | remaining at 1 h, 1000 µM [4]: > 95%; Activity [1]: Non-toxic; remaining at 1 h, 1000 µM [5]: > 95%; Activity [3]: Non-toxic; remaining at 1 h, 1000 µM [8]: > 95% |
| C=CCn1c(-c2ccc(Cl)cc2)cs/c1=N\N=C\c1ccc(Cl)cc1 | > 25 | – |
| C=CCNC(=S)N/N=C/c1cncc(Br)c1 | > 25 | – |

| SMILES | IC50 [2, 13] [µM] | other results |
| --- | --- | --- |
| C=CCn1c(-c2ccc(Cl)cc2)cs\c1=N/N=C/C=C/c1cccs1 | > 25 | – |
| C=CCn1c(-c2ccccc2)cs/c1=N/N=C/c1cccs1 | > 25 | – |
| C=CCn1c(-c2ccc(Cl)cc2)cs/c1=N/N=C/c1ccc([N+](=O)[O-])s1 | 14 | IC50 [6]: > 25 µM; IC90 [7]: > 25 µM |
| C=CCn1c(-c2ccccc2)cs/c1=N/N=C/c1ccc([N+](=O)[O-])s1 | 20 | – |
| C=CCn1c(-c2ccc(OC)cc2)cs\c1=N/N=C/C=C/c1ccco1 | 4.9 | remaining at 1 h, 1000 µM [4]: > 95%; Activity [1]: Non-toxic; remaining at 1 h, 1000 µM [5]: > 95%; Activity [3]: Non-toxic; remaining at 1 h, 1000 µM [8]: > 95% |
| N/C(S)=N/N=C/c1ccc([N+](=O)[O-])s1 | 25 | – |
| C[C@@H]1[C@H](O)[C@@H](C)/C=C/C=C/C=C/C=C/C=C/C=C/C=C/[C@H](O[C@@H]2O[C@H](C)[C@@H](O)[C@H](N)[C@@H]2O)C[C@@H]2O[C@](O)(C[C@@H](O)C[C@@H](O)[C@H](O)CC[C@@H](O)C[C@@H](O)CC(=O)O[C@H]1C)C[C@H](O)[C@H]2C(=O)O [AMPHOTERICIN B] | – | Ratio IC50 [12]: 10; IC50 [6]: 1.1 µM |
| C=CCn1c(-c2ccc(Cl)cc2)cs/c1=N/N=C/c1cccs1 | > 25 | IC50 [6]: 8 µM |
| CC(=O)N(C1=NN(C(C)=O)C(c2cccs2)S1)c1ccccc1 (stereo not drawn) | > 25 | – |
| O=[N+]([O-])c1ccc(/C=N/N=c2\scc(-c3ccccc3)n2-c2ccccc2)s1 | > 25 | – |
| O=[N+]([O-])c1ccc(/C=N/NC(=S)Nc2ccccc2)s1 | 4 | selectivity ratio [9]: 20; IC50 [6]: 4.1 µM |
| C=CCNC(=S)N/N=C/c1ccc2ccccc2c1 | 5.4 | – |
| C=CCNC(=S)N/N=C/c1ccc(Cl)cc1 | 11 | – |
| C=CCn1c(-c2ccc(OC)cc2)cs/c1=N/N=C/c1ccc([N+](=O)[O-])s1 | 8 | IC50 [6]: > 25 µM; IC90 [7]: > 25 µM |
| C=CCn1c(-c2ccc([N+](=O)[O-])cc2)cs\c1=N/N=C/C=C/c1cccs1 | > 25 | – |
| C=CCN1C(=O)CS\C1=N/N=C\C=C\C=C\c1cccs1 | > 25 | – |
| C=CCn1c(-c2ccccc2)cs\c1=N/N=C/C=C/c1cccs1 | > 25 | – |
| C=CCn1c(-c2ccc3ccccc3c2)cs\c1=N/N=C/C=C/c1cccs1 | > 25 | – |
| S=C(N/N=C/C=C/C=C/c1cccs1)Nc1ccccc1 | 1.7 | IC50 [6]: > 25 µM; IC90 [7]: > 25 µM |
| C=CCn1c(-c2ccccc2)cs/c1=N\N=C\c1ccco1 | > 25 | – |
| O=C1CS/C(=N\N=C\c2ccc([N+](=O)[O-])s2)N1c1ccccc1 (stereo in doubt; 10) | 13 | IC50 [6]: > 25 µM; IC90 [7]: > 25 µM |
